Activity calls are given as the source filed them. The rule behind the calls is not given here.
Experiments:
[1] = tested on: K562; experiment: Antiproliferative activity against human K562 cells after 72 hrs by MTT assay; format: functional, cell-based; details: K562, 72 h
In short: (§1)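 MTT viability read-out after 72 h continuous exposure to test compounds. Performed in triplicate and reported as IC50, means ± SD, n = 3.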

[2] = tested on: H22; experiment: Antiproliferative activity against […] cells after 72 hrs by MTT assay; format: functional, cell-based; details: Mus musculus, H22, 72 h; in short: as §1
[3] = tested on: HepG2; experiment: Antiproliferative activity against human HepG2 cells after 72 hrs by MTT assay; format: functional, cell-based; details: HepG2, 72 h; in short: as §1
[4] = tested on: HCT-8; experiment: Antiproliferative activity against human HCT8 cells after 72 hrs by MTT assay; format: functional, cell-based; details: HCT-8, 72 h; in short: as §1
[5] = tested on: L02; experiment: Cytotoxicity against human LO2 cells after 72 hrs by MTT assay; format: cell-based; details: L02, 72 h; in short: as §1
[6] = tested on: KB; experiment: Antiproliferative activity against human KB cells after 72 hrs by MTT assay; format: functional, cell-based; in short: as §1
[7] = tested on: MDA-MB-231; experiment: Antiproliferative activity against human MDA-MB-231 cells after 72 hrs by MTT assay; format: functional, cell-based; details: MDA-MB-231, 72 h; in short: as §1
[8] = Inhibition of porcine brain tubulin polymerization after 30 mins by spectrophotometric method; set-up: species or system Sus scrofa
[9] = species on record: Sus scrofa; experiment: Inhibition of [3H]colchicine binding to biotinylated porcine tubulin at 1 uM after 2 hrs by scintillation proximity assay
[10] = species on record: Sus scrofa; experiment: Inhibition of [3H]colchicine binding to biotinylated porcine tubulin at 5 uM after 2 hrs by scintillation proximity assay
[11] = tested on: K562; experiment: Induction of apoptosis in human K562 cells assessed as late apoptotic cells at 5 nM after 48 hrs by Annexin V-APC/7-AAD staining based flow cytometry (reference value: 5.7%); format: functional
[12] = tested on: K562; experiment: Induction of apoptosis in human K562 cells assessed as late apoptotic cells at 20 nM after 48 hrs by Annexin V-APC/7-AAD staining based flow cytometry (reference value: 5.7%); format: functional
[13] = tested on: K562; experiment: Induction of mitochondrial membrane depolarization in human K562 cells at 5 nM after 48 hrs by JC-1 probe based flow cytometry (reference value: 0.6%); format: functional
In short: (§2)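 K562 cells treated at 0, 5, 10 or 20 nM for 48 h. Mitochondrial membrane potential measured with JC-1 probe and the percentage of cells with collapsed potential recorded.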

[14] = tested on: K562; experiment: Induction of apoptosis in human K562 cells after 48 hrs by Annexin V-APC/7-AAD staining based flow cytometry; format: functional, cell-based
[15] = tested on: K562; experiment: Cell cycle arrest in human K562 cells assessed as accumulation at G2/M phase at 20 nM after 48 hrs by propidium iodide staining based flow cytometry; format: functional
In short: (§3)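 K562 cells treated at 5, 10 or 20 nM for 48 h. Stained with propidium iodide and DNA content analysed for the fraction in G2/M.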

[16] = tested on: K562; experiment: Induction of apoptosis in human K562 cells assessed as late apoptotic cells at 10 nM after 48 hrs by Annexin V-APC/7-AAD staining based flow cytometry (reference value: 5.7%); format: functional
[17] = tested on: H22; experiment: Antitumor activity against […] cells xenografted in ICR mouse assessed as reduction in tumor weight at 15 mg/kg, iv qd for 21 consecutive days; format: functional; set-up: scale not given: the % may be the effect or the level left
In short: (§4)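 H22 cells inoculated subcutaneously into the right flank of mice. Dosing i.v. at 15 or 30 mg/kg per day, or paclitaxel 8 mg/kg every 2 days, for 21 days. Tumor size and body weight recorded every 2 days. Tumor weight compared with vehicle at day 21.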

[18] = tested on: K562; experiment: Induction of mitochondrial membrane depolarization in human K562 cells at 10 nM after 48 hrs by JC-1 probe based flow cytometry (reference value: 0.6%); format: functional; in short: as §2
[19] = tested on: K562; experiment: Cell cycle arrest in human K562 cells assessed as accumulation at G2/M phase at 10 nM after 48 hrs by propidium iodide staining based flow cytometry; format: functional; in short: as §3
[20] = tested on: HUVEC; experiment: Antivascular activity against HUVEC assessed as reduction in capillary like tube formation up to 20 nM after 6 hrs by inverted microscopic based matrigel method; format: functional, cell-based; details: Homo sapiens
In short: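 HUVECs seeded on matrigel to form capillary-like tubules, then exposed to 0, 5, 10 or 20 nM for 6 h. Disruption of tube networks scored.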

[21] = tested on: HUVEC; experiment: Antimigratory activity in HUVEC after 24 hrs by wound healing based phase contrast microscopy; format: functional, cell-based; details: Homo sapiens
In short: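 Confluent HUVEC monolayer scraped to make a wound. Cells exposed to test agent and migration into the scraped area followed over 24 h.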

[22] = tested on: K562; experiment: Induction of microtubule network disruption in human K562 cells after 24 hrs by DAPI staining based immunofluorescence assay; format: functional, cell-based
In short: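 K562 cells exposed at 5, 10 or 20 nM for 24 h. Microtubule network visualized by immunofluorescence against untreated cells.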

[23] = tested on: H22; experiment: Antitumor activity against […] cells xenografted in ICR mouse assessed as reduction in tumor weight at 30 mg/kg, iv qd for 21 consecutive days; format: functional; set-up: scale not given: the % may be the effect or the level left; in short: as §4
[24] = tested on: Mus musculus; experiment: Toxicity in ICR mouse xenografted with […] cells assessed as decrease in body weight up to 30 mg/kg, iv qd for 21 consecutive days measured every 2 days; format: organism-based; details: in vivo, 48 h; in short: as §4
[25] = tested on: K562; experiment: Cell cycle arrest in human K562 cells assessed as accumulation at G2/M phase at 5 nM after 48 hrs by propidium iodide staining based flow cytometry; format: functional; in short: as §3
[26] = tested on: K562; experiment: Induction of apoptosis in human K562 cells assessed as early apoptotic cells at 10 nM after 48 hrs by Annexin V-APC/7-AAD staining based flow cytometry (reference value: 5.7%); format: functional
[27] = tested on: K562; experiment: Induction of apoptosis in human K562 cells assessed as early apoptotic cells at 5 nM after 48 hrs by Annexin V-APC/7-AAD staining based flow cytometry (reference value: 5.7%); format: functional
[28] = tested on: K562; experiment: Induction of mitochondrial membrane depolarization in human K562 cells at 20 nM after 48 hrs by JC-1 probe based flow cytometry (reference value: 0.6%); format: functional; in short: as §2
[29] = tested on: K562; experiment: Induction of apoptosis in human K562 cells assessed as early apoptotic cells at 20 nM after 48 hrs by Annexin V-APC/7-AAD staining based flow cytometry (reference value: 5.7%); format: functional
[30] = tested on: H22; experiment: Antitumor activity against […] cells xenografted in ICR mouse assessed as reduction in tumor weight at 8 mg/kg, iv per 2 days for 21 consecutive days; format: functional; set-up: scale not given: the % may be the effect or the level left; in short: as §4
[31] = tested on: Mus musculus; experiment: Toxicity in ICR mouse xenografted with […] cells assessed as decrease in body weight at 8 mg/kg, iv per 2 days for 21 consecutive days measured every 2 days; format: organism-based; details: in vivo, 48 h; in short: as §4

## COc1ccc2c(c1O)COC(C)C2=O (centres undefined)
[1]
  IC50: 20500 nM
[2]
  IC50: 18200 nM
[3]
  IC50: 23700 nM
[4]
  IC50: 35200 nM
[5]
  IC50: 22200 nM
[6]
  IC50: 25100 nM
[7]
  IC50: 30200 nM
[8]
  IC50: 10600 nM

## COc1ccc2c(c1O)COC=C2c1cc(OC)c(OC)c(OC)c1
[1]
  IC50: 19 nM
[2]
  IC50: 10 nM
[3]
  IC50: 26 nM
[4]
  IC50: 25 nM
[5]
  IC50: 138 nM
[6]
  IC50: 16 nM
[7]
  IC50: 28 nM
[8]
  IC50: 4200 nM

## COc1ccc2c(c1O)COC[C@@H]2c1cc(OC)c(OC)c(OC)c1
[1]
  IC50: 8 nM
[2]
  IC50: 8 nM
[9]
  inhibition: 79.4%
[4]
  IC50: 12 nM
[5]
  IC50: 58 nM
[10]
  inhibition: 92.6%
[6]
  IC50: 12 nM
[7]
  IC50: 11 nM
[8]
  IC50: 2500 nM

## COc1cc2c(cc1O)C(c1cc(OC)c(OC)c(OC)c1)=COC2
[3]
  IC50: > 10000 nM

## COc1cc2c(cc1O)C(c1cc(OC)c(OC)c(OC)c1)COC2 (centres undefined)
[3]
  IC50: > 10000 nM

## COc1ccc2c(c1O)COC[C@H]2c1cc(OC)c(OC)c(OC)c1
[1]
  IC50: 460 nM
[2]
  IC50: 800 nM
[4]
  IC50: 940 nM
[5]
  IC50: 900 nM
[6]
  IC50: 870 nM
[7]
  IC50: 900 nM
[8]
  IC50: 4300 nM

## COc1ccc2c(c1O)COCC2c1cc(OC)c(OC)c(OC)c1 (racemic)
[1]
  IC50: 10 nM
[11]
  Activity: 13.7%
[2]
  IC50: 11 nM
[12]
  Activity: 54.1%
[13]
  Activity: 12.7%
[14]
  Activity: Dose-dependent effect
[15]
  Activity: 22.4%
[9]
  inhibition: 76.4%
[16]
  Activity: 29%
[3]
  IC50: 15 nM
[4]
  IC50: 30 nM
[17]
  Activity: 46.5%
[18]
  Activity: 26.7%
[19]
  Activity: 19.5%
[20]
  Activity: Active
[5]
  IC50: 95 nM
[21]
  Activity: Dose-dependent effect
[10]
  inhibition: 89.6%
[22]
  Activity: Dose-dependent effect
[23]
  Activity: 62.3%
[6]
  IC50: 25 nM
[24]
  Activity: Non-Toxic
[25]
  Activity: 17.5%
[7]
  IC50: 22 nM
[26]
  Activity: 29%
[27]
  Activity: 13.7%
[8]
  IC50: 3100 nM
[28]
  Activity: 55.1%
[29]
  Activity: 54.1%

## COc1ccc(/C=C\c2cc(OC)c(OC)c(OC)c2)cc1O [COMBRETASTATIN A4]
[1]
  IC50: 15 nM
[2]
  IC50: 8 nM
[4]
  IC50: 15 nM
[17]
  Activity: 44.8%
[5]
  IC50: 95 nM
[23]
  Activity: 55.3%
[6]
  IC50: 12 nM
[7]
  IC50: 15 nM
[8]
  IC50: 2500 nM

## CC(=O)O[C@H]1C(=O)[C@@]2(C)[C@H]([C@H](OC(=O)c3ccccc3)[C@]3(O)C[C@H](OC(=O)[C@H](O)[C@@H](NC(=O)c4ccccc4)c4ccccc4)C(C)=C1C3(C)C)[C@]1(OC(C)=O)CO[C@@H]1C[C@@H]2O [PACLITAXEL]
[30]
  Activity: 72.1%
[31]
  Activity: Toxic

Source: ChEMBL document CHEMBL4266000, “Discovery of Novel 4-Arylisochromenes as Anticancer Agents Inhibiting Tubulin Polymerization” (ACS Med Chem Lett, 2018)
